Source: article PMC4476059 (Cell, 2015)

Legend:
Type in all cases: cell-based
[1] = molecular target: T1, full-length wild-type LPA1 (Homo sapiens, UniProt Q92633); assay: Ca2+ mobilization assay in B103 cells expressing full-length wild-type LPA1; settings: read-out: EC50, Ca2+ mobilization assay; B103 cells heterologously expressing full-length wild-type LPA1; normalized to 3 μM 1-oleoyl-LPA (Figure 6D)
LPA1 [2] = molecular target: T2, LPA1 (Homo sapiens, UniProt Q92633); assay: Neurite retraction assay in B103 cells expressing LPA1; settings: stable cell line expressing LPA1, 15 min treatment
Method in brief: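 B103 rat neuroblastoma stable line carrying HA-tagged full-length human LPA1 (G418-selected, sorted for high anti-HA staining), serum-starved overnight in FreeStyle 293 medium. Cells were given ligands for 15 min at 37°C, washed, and fixed in 2% paraformaldehyde. Under the microscope, round cells lacking neurite extensions were counted and expressed as a percentage of observed cells.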

LPA1 [3] = molecular target: T2, LPA1; assay: F-actin stress fiber formation assay in B103 cells expressing LPA1; settings: 15 min treatment
Method in brief: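 Rat neuroblastoma B103 cells stably expressing HA-tagged full-length human LPA1 (G418 selection, FACS-sorted for high anti-HA signal), starved overnight in FreeStyle 293 medium, then exposed to ligands for 15 min at 37°C. Cells were fixed with 2% paraformaldehyde, washed with 0.3% Triton X-100 in PBS, stained with 1 μg/mL rhodamine-phalloidin for 30 min at room temperature, and imaged by confocal microscopy.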

[4] = molecular target: T1, full-length wild-type LPA1; assay: cAMP assay; settings: read-out: EC50, cAMP assay; B103 cells expressing full-length wild-type LPA1; 10 μM forskolin; n=2 (Figure 6D)

T1 sequence (Q92633 whole entry): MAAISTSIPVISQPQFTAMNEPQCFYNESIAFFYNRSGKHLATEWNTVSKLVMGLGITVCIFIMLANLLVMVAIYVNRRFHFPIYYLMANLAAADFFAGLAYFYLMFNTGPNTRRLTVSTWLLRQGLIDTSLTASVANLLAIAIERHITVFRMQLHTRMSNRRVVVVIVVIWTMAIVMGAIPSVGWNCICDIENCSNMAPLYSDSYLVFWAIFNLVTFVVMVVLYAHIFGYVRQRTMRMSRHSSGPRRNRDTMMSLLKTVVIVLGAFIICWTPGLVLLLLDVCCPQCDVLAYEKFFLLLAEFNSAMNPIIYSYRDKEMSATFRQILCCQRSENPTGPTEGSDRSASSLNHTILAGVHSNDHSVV
T2 sequence (Q92633 whole entry): as above

EC50 [1] [nM]	EC50 [4] [nM]	SMILES	Neurite retraction (cell morphology change mediated by LPA1) (LPA1 [2])	F-actin stress fiber formation (LPA1 [3])
1120 ± 1480	–	CCCCC/C=C\C/C=C\C/C=C\C/C=C\CCCC(=O)OC[C@@H](O)COP(=O)(O)O [1-ALPA, 1-arachidonoyl-LPA]	–	–
–	–	CCCCC/C=C\C/C=C\C/C=C\C/C=C\CCCC(=O)NCCOP(=O)(O)O [pAEA]	robust activation	activated
146 ± 74	0.345 ± 0.202	CCCCCCCC/C=C\CCCCCCCC(=O)OCC(O)COP(=O)(O)O (centres unmarked) [LPA 18:1 sn1, 1-oleoyl-LPA]	–	–
